From ChEMBL document CHEMBL3244070, “Spiro[isobenzofuran-1(3H),4'-piperidines]. 3. Diuretic and antihypertensive properties of compounds containing a sulfur attached to nitrogen” (1978) come the findings set out here.

Molecules are shown by their SMILES. The source made the active and inactive calls. The calls are words filed in the database; no cut-off is given here.

Assay [1] has as its system Rattus norvegicus. The experiment in a line: Diuretic activity in acute sodium loaded Wistar rat assessed as urine volume at 50 mg/kg, po measured for 0 to 5 hrs post drug dosing relative to urea. The class given is functional. The method in brief: (§1)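 Female Wistar rats (150–200 g), fasted 16 h. Drug in 1% saline given orally at 15 mL/kg; animals kept in individual metabolic cages with water ad libitum. Urine collected 0–5 h. Each test had vehicle and urea (1000 mg/kg) groups. Na⁺ and K⁺ measured by flame photometry, Cl⁻ by chloride analyzer. Group means for volume and each ion expressed as a ratio to the urea group.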

Assay [2] deals with Rattus norvegicus. Nature of the assay: Diuretic activity in acute sodium loaded Wistar rat assessed as sodium level in urine at 50 mg/kg, po measured for 0 to 5 hrs post drug dosing by flame photometer relative to urea. It is filed as functional. The essentials:
as §1

Assay [3] relates to Rattus norvegicus. Nature of the assay: Diuretic activity in acute sodium loaded Wistar rat assessed as potassium level in urine at 50 mg/kg, po measured for 0 to 5 hrs post drug dosing by flame photometer relative to urea. The class given is functional. The method in brief: as §1
Assay [4] concerns Rattus norvegicus. The experiment in a line: Diuretic activity in acute sodium loaded Wistar rat assessed as chloride level in urine at 50 mg/kg, po measured for 0 to 5 hrs post drug dosing by chloride analyzer relative to urea. The class given is functional. The method in brief: as §1
In another assay the test system is Mus musculus. Nature of the assay: Antidepressant activity in CD-1 mouse at 25 mg/kg, ip administered 30 mins prior to tetrabenazine challenge measured after 30 mins by tetrabenazine assay. It is filed as functional, organism-based. Further details: dose 25 mg/kg.
Assay [5] has as its system Rattus norvegicus. Nature of the assay: Antihypertensive activity in spontaneous hypertensive rat assessed as drop in systolic blood pressure at 50 mg/kg, po administered at 0 hrs on days 1, 2 and 3 measured at 2 hrs after drug dose on day 3 by indirect tail-cuff method. The class given is functional, Artery. The method in brief:
(§2)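 Spontaneously hypertensive rats, tail-cuff (indirect) systolic pressure. Pairs of rats held in a wire basket, conditioned 20 min in a 40 °C incubator. Each reading is the mean of 3–5 determinations. Rats had 2-week training for baseline; those below 175 mmHg were excluded. Oral dosing at 0 h on days 1–3 in groups of six, read before dosing and 2 h after the day-3 dose; paired t test.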

Assay [6] concerns Rattus norvegicus. Nature of the assay: Diuretic activity in acute sodium loaded Wistar rat assessed as urine volume at 25 mg/kg, po measured for 0 to 5 hrs post drug dosing relative to urea. It is filed as functional. The essentials: as §1
Assay [7] concerns Rattus norvegicus. Nature of the assay: Diuretic activity in acute sodium loaded Wistar rat assessed as sodium level in urine at 25 mg/kg, po measured for 0 to 5 hrs post drug dosing by flame photometer relative to urea. It is filed as functional. The method in brief:
as §1

Assay [8] relates to Rattus norvegicus. Nature of the assay: Diuretic activity in acute sodium loaded Wistar rat assessed as potassium level in urine at 25 mg/kg, po measured for 0 to 5 hrs post drug dosing by flame photometer relative to urea. The class given is functional. The essentials: as §1
Assay [9] has as its system Rattus norvegicus. The experiment in a line: Antihypertensive activity in spontaneous hypertensive rat assessed as drop in systolic blood pressure at 25 mg/kg, po administered at 0 hrs on days 1, 2 and 3 measured at 2 hrs after drug dose on day 3 by indirect tail-cuff method. The class given is functional, Artery. The method in brief: as §2
In assay [10] the test system is Rattus norvegicus. The experiment in a line: Diuretic activity in acute sodium loaded Wistar rat assessed as chloride level in urine at 25 mg/kg, po measured for 0 to 5 hrs post drug dosing by chloride analyzer relative to urea. It is filed as functional. The method in brief: as §1
Assay [11] deals with Rattus norvegicus. The experiment in a line: Diuretic activity in acute sodium loaded Wistar rat assessed as urine volume at 10 mg/kg, po measured for 0 to 5 hrs post drug dosing relative to urea. The class given is functional. The method in brief: as §1
Assay [12] concerns Rattus norvegicus. The experiment in a line: Diuretic activity in acute sodium loaded Wistar rat assessed as urine volume at 5 mg/kg, po measured for 0 to 5 hrs post drug dosing relative to urea. The class given is functional. The essentials: as §1
Assay [13] concerns Rattus norvegicus. Nature of the assay: Diuretic activity in acute sodium loaded Wistar rat assessed as urine volume at 2 mg/kg, po measured for 0 to 5 hrs post drug dosing relative to urea. The class given is functional. The method in brief: as §1
The subject of assay [14] is Rattus norvegicus. Nature of the assay: Diuretic activity in acute sodium loaded Wistar rat assessed as sodium level in urine at 10 mg/kg, po measured for 0 to 5 hrs post drug dosing by flame photometer relative to urea. The class given is functional. The method in brief:
as §1

Assay [15] relates to Rattus norvegicus. The experiment in a line: Diuretic activity in acute sodium loaded Wistar rat assessed as sodium level in urine at 5 mg/kg, po measured for 0 to 5 hrs post drug dosing by flame photometer relative to urea. It is filed as functional. The method in brief:
as §1

Assay [16] concerns Rattus norvegicus. The experiment in a line: Diuretic activity in acute sodium loaded Wistar rat assessed as sodium level in urine at 2 mg/kg, po measured for 0 to 5 hrs post drug dosing by flame photometer relative to urea. It is filed as functional. The method in brief:
as §1

Assay [17] concerns Rattus norvegicus. Nature of the assay: Diuretic activity in acute sodium loaded Wistar rat assessed as potassium level in urine at 10 mg/kg, po measured for 0 to 5 hrs post drug dosing by flame photometer relative to urea. It is filed as functional. The method in brief:
as §1

Assay [18] relates to Rattus norvegicus. Nature of the assay: Diuretic activity in acute sodium loaded Wistar rat assessed as potassium level in urine at 5 mg/kg, po measured for 0 to 5 hrs post drug dosing by flame photometer relative to urea. It is filed as functional. The method in brief: as §1
Assay [19] concerns Rattus norvegicus. The experiment in a line: Diuretic activity in acute sodium loaded Wistar rat assessed as potassium level in urine at 2 mg/kg, po measured for 0 to 5 hrs post drug dosing by flame photometer relative to urea. It is filed as functional. The essentials: as §1
Assay [20] relates to Rattus norvegicus. Nature of the assay: Diuretic activity in acute sodium loaded Wistar rat assessed as chloride level in urine at 10 mg/kg, po measured for 0 to 5 hrs post drug dosing by chloride analyzer relative to urea. It is filed as functional. The method in brief:
as §1

Assay [21] has as its system Rattus norvegicus. The experiment in a line: Diuretic activity in acute sodium loaded Wistar rat assessed as chloride level in urine at 5 mg/kg, po measured for 0 to 5 hrs post drug dosing by chloride analyzer relative to urea. The class given is functional. The method in brief: as §1
Assay [22] deals with Rattus norvegicus. Nature of the assay: Diuretic activity in acute sodium loaded Wistar rat assessed as chloride level in urine at 2 mg/kg, po measured for 0 to 5 hrs post drug dosing by chloride analyzer relative to urea. The class given is functional. The essentials:
as §1

In assay [23] the test system is Rattus norvegicus. Nature of the assay: Hypotensive activity in DOCA rat at 25 to 50 mg/kg, po. The class given is functional, organism-based.
For assay [24], the system named is Canis familiaris. Nature of the assay: Antihypertensive activity in acute anesthetized dog at 10 mg/kg, iv. On the set-up: dose 10 mg/kg. The conditions noted are these: Canis lupus familiaris. The class given is functional, organism-based.
The subject of assay [25] is Canis familiaris. The experiment in a line: Diuretic activity in dog at 1 to 50 mg/kg, po. The class given is functional, organism-based. The conditions noted are these: Canis lupus familiaris, Urine.
Assay [26] relates to Canis familiaris. The experiment in a line: Diuretic activity in dog at 20 mg/kg, iv. The class given is functional, organism-based. On the set-up: dose 20 mg/kg. To be noted: Canis lupus familiaris, Urine.
A further assay relates to Rhesus monkey. The experiment in a line: Diuretic activity in rhesus monkey at 10 to 20 mg/kg, po. It is filed as functional, organism-based. To be noted: Macaca mulatta, Urine.
For assay [27], the system named is Rattus norvegicus. The experiment in a line: Antihypertensive activity in spontaneous hypertensive rat assessed as drop in systolic blood pressure at 10 mg/kg, po administered at 0 hrs on days 1, 2 and 3 measured at 2 hrs after drug dose on day 3 by indirect tail-cuff method. The class given is functional, Artery. The method in brief:
as §2

For assay [28], the system named is Rattus norvegicus. Nature of the assay: Antihypertensive activity in spontaneous hypertensive rat assessed as drop in systolic blood pressure at 100 mg/kg, po administered at 0 hrs on days 1, 2 and 3 measured at 2 hrs after drug dose on day 3 by indirect tail-cuff method. It is filed as functional, Artery. The essentials:
as §2

`O=S(=O)(c1ccccc1)N1CCC2(CC1)OC(c1ccccc1)c1ccccc12` (stereo not given): the Ratio is on record as 0.63 in the assay on Rattus norvegicus [1], 0.7 in the assay on Rattus norvegicus [2], 0.57 with Rattus norvegicus [3] and 0.79 with Rattus norvegicus [4]. The result in the assay with Mus musculus was inactive. Besides, in the assay with Rattus norvegicus [5], the Activity was determined as 13 mmHg.
Consider `COc1ccc(SN2CCC3(CC2)OC(c2ccccc2)c2ccccc23)cc1` (stereo not given), for which the Ratio in the assay on Rattus norvegicus [1] turned out to be 1.47; with Rattus norvegicus [6] it was 1.4; in the assay on Rattus norvegicus [2], 1.78; with Rattus norvegicus [7], 0.97; in the assay with Rattus norvegicus [3], 0.8; in the assay with Rattus norvegicus [8] it was 0.84. The Ratio in the assay on Rattus norvegicus [4] is given as 1.47. Further, in the assay on Mus musculus, the result was inactive. Besides, the Activity in the assay with Rattus norvegicus [5] came to 14 mmHg.
With `O=[N+]([O-])c1ccc(SN2CCC3(CC2)OC(c2ccccc2)c2ccccc23)cc1` (stereo not given), in the assay with Rattus norvegicus [9], the Activity stood at 9 mmHg. Also, the Ratio is 1.73 with Rattus norvegicus [1]; 0.59 in the assay with Rattus norvegicus [6]; 2.41 in the assay on Rattus norvegicus [2]; 0.76 in the assay on Rattus norvegicus [7]; 1.2 with Rattus norvegicus [3]; 0.58 in the assay with Rattus norvegicus [8]. The Ratio with Rattus norvegicus [4] is 2.3; in the assay with Rattus norvegicus [10], 0.75. Also, the outcome with Mus musculus was inactive.
Consider `c1ccc(SN2CCC3(CC2)OC(c2ccccc2)c2ccccc23)cc1` (stereo not given), for which the Activity in the assay with Rattus norvegicus [9] is listed as 44 mmHg; in the assay with Rattus norvegicus [5] it was 66 mmHg. Further, the Ratio with Rattus norvegicus [1] was found to be 1.71; with Rattus norvegicus [6] it was 2.2; in the assay on Rattus norvegicus [11], 1.49; with Rattus norvegicus [12] it was 1.2; with Rattus norvegicus [13], 1; in the assay with Rattus norvegicus [2], 1.83. Besides, the Ratio is on record as 2.5 in the assay with Rattus norvegicus [7]; 1.69 in the assay on Rattus norvegicus [14]; 1.31 with Rattus norvegicus [15]; 1.2 in the assay on Rattus norvegicus [16]; 0.97 in the assay on Rattus norvegicus [3]; 1.2 in the assay on Rattus norvegicus [8]. In addition, the Ratio in the assay on Rattus norvegicus [17] is listed as 0.94; in the assay on Rattus norvegicus [18], 0.86; with Rattus norvegicus [19] it was 0.74; with Rattus norvegicus [4], 1.85; in the assay with Rattus norvegicus [20] it was 1.62; with Rattus norvegicus [21], 1.43. Besides, in the assay with Rattus norvegicus [22], the Ratio turned out to be 1.19. Moreover, the outcome with Rattus norvegicus [23] was Active. For the same compound, the outcome in the assay on Canis familiaris [24], in the assay on Canis familiaris [25], in the assay with Canis familiaris [26], with Rhesus monkey and with Mus musculus was inactive.
Turning to `N=C(N)NCCN1CCCCCCC1` [GUANETHIDINE], the Activity in the assay with Rattus norvegicus [27] was 34 mmHg.
On to `[O-][S+](c1ccccc1)N1CCC2(CC1)OC(c1ccccc1)c1ccccc12` (stereo not given), for which the Activity in the assay on Rattus norvegicus [28] is given as 22 mmHg. Further, the Ratio in the assay with Rattus norvegicus [1] was 1.74; in the assay with Rattus norvegicus [6], 0.81; in the assay with Rattus norvegicus [2], 2.2; in the assay on Rattus norvegicus [7] it was 1.22; with Rattus norvegicus [3], 1; in the assay on Rattus norvegicus [8], 0.68. Also, the Ratio with Rattus norvegicus [10] was found to be 1.18. Further, the outcome in the assay on Mus musculus was inactive.
With `NS(=O)(=O)c1cc2c(cc1Cl)N=CNS2(=O)=O` [CHLOROTHIAZIDE], the Ratio in the assay with Rattus norvegicus [1] is recorded as 1.6; in the assay with Rattus norvegicus [2] it was 2.2; in the assay on Rattus norvegicus [3], 1.1.
